Assay results of several laboratories.
Lines come from different studies, so protocols differ.
Observed: enzyme activity
RET: Proto-oncogene tyrosine-protein kinase receptor Ret (RET, Homo sapiens, UniProt P07949)

Structure (SMILES) | target | test | conditions | remaining activity [%]
O=C(Nc1cnn(-c2csc(C(=O)NC3COC3)c2)c1)Nc1ccccc1Cl | RET | inhibitor | 5 µM | 97.8
CCCOc1ccc(OC)c(F)c1C(=O)c1ccc(C(=O)N[C@@H]2CNC[C@H]2NC(=O)c2ccc3[nH]ncc3c2)cc1 | RET | inhibitor | 0.1 µM | 98
CCN(CC)CCNC(=O)c1c(C)[nH]c(/C=C2\C(=O)Nc3ccc(F)cc32)c1C | RET | inhibitor | 0.1 µM | 22
Cc1cnc(NC2CCOCC2)nc1-n1cnc(C(=O)NC(CN)c2cc(F)cc(Cl)c2)c1 (stereo not drawn) | Proto-oncogene tyrosine-protein kinase receptor Ret (RET, Homo sapiens, UniProt P07949, V804L) | inhibitor, radiometric | 1 µM | 93
COC(=O)c1cccc(NC(=O)Nc2cc(C)c3nc(NC(=O)c4ccccc4)sc3c2)c1 | RET | inhibitor, radiometric | 0.1 µM | 109
CCN(CC)c1ccc(C2=NNC(=O)CC2C)cc1[N+](=O)[O-] (stereo not drawn) | RET | inhibitor | 10 µM | 102
Cc1[nH]c(/C=C2\C(=O)Nc3ccc(F)cc32)c(C)c1C(=O)N[C@H]1CCN(C(=O)N(C)C)C1 | RET | inhibitor | 1 µM | 11
COc1cccc(NC(=O)Nc2c(-c3ccc(Cl)cc3)nn(-c3ccc(F)cc3)c2N)c1 | RET | inhibitor, radiometric | 0.1 µM | 110
CC(C)(C)c1nc2c(s1)c1nc(N)ncc1c1ccc(NS(=O)(=O)c3c(F)cccc3F)c(F)c12 | RET | inhibitor, radiometric | 1 µM | 69
CCOc1ccccc1NC(=O)Nc1cc(OC)c2nc(NC(=O)c3ccccc3)sc2c1 | RET | inhibitor, radiometric | 0.1 µM | 118
O=C(Nc1cnn(-c2csc(C(=O)NC3COC3)c2)c1)Nc1c(F)cccc1Cl | RET | inhibitor | 5 µM | 98.1
CC(=O)Nc1cccc2c1CCN(C(=O)CCNC(=O)c1ccsc1)C2 | RET | inhibitor, radiometric | 0.1 µM | 104
CC(C)(O)[C@H]1CC[C@H](Nc2ccc3ncc(-c4cccc(C(F)(F)F)c4)n3n2)CC1 | RET | inhibitor | 1 µM | 86.9
COc1ccc(-c2cn3cc(C(=O)N4CC(O)C4)nc3c(=O)n2C)c(F)c1 | RET | inhibitor, radiometric | 10 µM | 111
Cc1ccc(C(=O)Nc2ccc(CN3CCN(C)CC3)c(C(F)(F)F)c2)cc1C#Cc1cnc2cccnn12 | RET | – | 23.5 nM | 1.3
